Reference: PMC3479660 (Thrombosis and haemostasis, 2012)

What was measured:
P2Y12 receptor [1] = biological target: T1, P2Y12 receptor (Homo sapiens, UniProt Q9H244); experiment: [3H]PSB-0413 radioligand competition binding, Sf9 insect cell membranes; conditions: for rank order of potency at labelled binding sites: unpublished data of the authors
washed platelets [2] = format: cell-based, human; conditions: intermediates 30 μM vs 2-MeSADP 0.04 μM
human platelets [3] = experiment: LTA with PRP: LPA-stimulated platelet shape change; format: cell-based
Outline: (§1)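 Turbidimetric light transmission aggregometry was run on human PRP normalised to 300,000 cells/μl. Platelets were pre-treated for 5 min with 30 μM test compound, then given 10 μM LPA. Shape change was taken from the traces (n=10). Aggregation was reported as mean platelet aggregation in % (n=8).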

human platelets [4] = experiment: LTA with PRP: TRAP-mediated platelet aggregation; format: cell-based; conditions: 30 μM FPP, TRAP 15 μM
human platelets [5] = experiment: LTA with PRP: LPA-stimulated platelet aggregation; format: cell-based; conditions: 30 μM test compound pre-incubated, LPA 10 μM
Outline: as §1

P2Y12 receptor [6] = biological target: T1, P2Y12 receptor; experiment: [35S]GTPγS binding in isolated platelet membranes; format: biochemical
washed platelets [7] = experiment: Calcium flux assay on platelets; format: cell-based, human; conditions: 30 μM FPP
human platelets [8] = experiment: LTA: 2-MeSADP-stimulated platelet aggregation; format: cell-based; conditions: for effect on 2-MeSADP-stimulated platelet aggregation: 30 μM test compound, 30 nM 2-MeS-ADP, PRP
Outline: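 In human PRP (300,000 cells/μl), aggregation was stimulated with 2-MeSADP (30 nM) with or without 30 μM test compound. Full 2-MeSADP concentration-response curves were run alone or after pre-incubation with 15 or 30 μM test compound. Values were normalised to 2-MeSADP alone and EC50 was derived from the curves; n=6.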

human platelets [9] = experiment: LTA with PRP: epinephrine-mediated platelet aggregation; format: cell-based; conditions: 30 μM FPP, epinephrine 1 μM
Outline: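 For light transmission aggregometry, human platelets were normalised to 300,000 cells/μl and exposed to 30 μM test compound before agonist. Epinephrine was added at 1 μM (n=15); the TRAP arm had n=7. Representative traces accompanied the bar data.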

T1 sequence (Q9H244 whole entry): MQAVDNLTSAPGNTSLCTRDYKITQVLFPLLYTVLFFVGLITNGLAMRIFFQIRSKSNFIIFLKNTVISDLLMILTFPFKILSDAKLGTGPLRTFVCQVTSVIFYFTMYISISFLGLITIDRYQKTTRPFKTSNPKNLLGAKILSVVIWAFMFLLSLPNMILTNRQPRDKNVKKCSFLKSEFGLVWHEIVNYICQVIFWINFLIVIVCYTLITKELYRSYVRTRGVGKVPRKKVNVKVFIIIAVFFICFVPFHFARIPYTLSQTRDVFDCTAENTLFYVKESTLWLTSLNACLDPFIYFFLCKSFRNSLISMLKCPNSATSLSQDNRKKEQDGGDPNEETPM

## Nc1ncnc2c1ncn2[C@@H]1O[C@H](COP(=O)(O)OP(=O)(O)O)[C@@H](O)[C@H]1O [ADP, adenosine diphosphate]
P2Y12 receptor [1]
  extent of inhibition of [3H]PSB-0413 binding: complete inhibition
  rank order of potency at labelled binding sites: PSB-0739 ([21], [22]). >2-methylthio-ADP > ADP

## CC(C)=CCOP(=O)(O)OP(=O)(O)O.N.N.N [DMAPP, γ,γ-dimethylallyl pyrophosphate triammonium salt]
Washed platelets [2]
  antagonistic activity on platelets stimulated by 2-MeSADP: Only FPP displayed a statistically significant effect

## CC(C)=CCCC(C)=CCCC(C)=CCOP(=O)(O)O.N.N [FMP, 3,7,11-trimethyl-2,6,10-dodecatrien-1-yl monophosphate ammonium salt]
Washed platelets [2]
  antagonistic activity on platelets stimulated by 2-MeSADP: Only FPP displayed a statistically significant effect

## CC(C)=CCCC(C)=CCCC(C)=CCOP(=O)(O)OP(=O)(O)O.N.N.N [FPP, 3,7,11-Trimethyl-2,6,10-dodecatrien-1-yl pyrophosphate ammonium salt]
Human platelets [3]; 30 μM FPP, 10 μM LPA, p=0.017
  effect on LPA-stimulated platelet shape change: potentiated
Human platelets [3]; FPP alone
  platelet shape change, compound alone: unable to show an effect
Washed platelets [2]
  antagonistic activity on platelets stimulated by 2-MeSADP: statistically significant effect
Human platelets [4]
  effect on TRAP-stimulated platelet aggregation: unaffected
Human platelets [5]
  effect on LPA-stimulated platelet aggregation: no effect
P2Y12 receptor [6]
  IC50: 45 µM
P2Y12 receptor [6]; FPP 1 M alone (so in the source)
  effect of compound alone on [35S]GTPγS binding: small, but significant, increase
P2Y12 receptor [6]; platelet membranes
  concentrations at which FPP independently stimulated [35S]GTPγS binding: below 6 μM
P2Y12 receptor [1]
  IC50: 65.8 µM
  extent of inhibition of [3H]PSB-0413 binding: partial inhibition
P2Y12 receptor [1]; very high concentrations
  maximal inhibition of [3H]PSB-0413 binding: 30–40%
Washed platelets [7]; 5 μM ADP
  effect on ADP-stimulated calcium signalling: no statistical significance
Washed platelets [7]; thrombin 0.5 U/ml
  effect on thrombin-stimulated calcium signalling: no statistical significance
Human platelets [8]
  effect on 2-MeSADP-stimulated platelet aggregation: clear, concentration-dependent inhibition
Human platelets [8]; Homo sapiens, Platelet, read-out: inhibition of 2-MeSADP-stimulated aggregation
  inhibition at 10 µM: 40 ± 5%
Human platelets [9]
  effect on epinephrine-stimulated platelet aggregation: unaffected

## CC(C)=CCC/C(C)=C/CC/C(C)=C/CC/C(C)=C/COP(=O)(O)OP(=O)(O)O.N.N.N [GGPP, all trans-3,7,11,15-tetra-methyl-2,6,10,14-hexadecatetraenyl pyrophosphate ammonium salt]
Washed platelets [2]
  antagonistic activity on platelets stimulated by 2-MeSADP: Only FPP displayed a statistically significant effect

## CC(C)=CCC/C(C)=C/COP(=O)(O)OP(=O)(O)O.N.N.N [GPP, trans-3,7-dimethyl-2,6-octadienyl pyrophosphate ammonium salt]
Washed platelets [2]
  antagonistic activity on platelets stimulated by 2-MeSADP: Only FPP displayed a statistically significant effect

## C=C(C)CCOP(=O)(O)OP(=O)(O)O.N.N.N [IPP, isopentenyl pyrophosphate triammonium salt]
Washed platelets [2]
  antagonistic activity on platelets stimulated by 2-MeSADP: Only FPP displayed a statistically significant effect

## CCCCC/C=C\C/C=C\C/C=C\C/C=C\CCCC(=O)NCC(=O)O [NAG, N-arachidonoylglycine, reference compound]
Human platelets [5]
  effect on LPA-stimulated platelet aggregation: No statistically significant inhibitory effect
Human platelets [8]
  effect on 2-MeSADP-stimulated platelet aggregation: without effect

## Nc1c(S(=O)(=O)[O-])cc(Nc2ccc(Nc3ccccc3)c(S(=O)(=O)[O-])c2)c2c1C(=O)c1ccccc1C2=O.[Na+].[Na+] [PSB-0739, 1-amino-4-[4-phenylamino-sulfophenylamino]-9,10-dioxo-9,10-dihydroanthracene-2-sulfonic acid disodium salt]
P2Y12 receptor [1]
  extent of inhibition of [3H]PSB-0413 binding: complete inhibition
  rank order of potency at labelled binding sites: PSB-0739 ([21], [22]). >2-methylthio-ADP > ADP

## CCCSc1nc(N[C@@H]2C[C@H]2c2ccc(F)c(F)c2)c2nnn([C@@H]3C[C@H](OCCO)[C@@H](O)[C@H]3O)c2n1 [ticagrelor, Ticagrelor, reference compound]
P2Y12 receptor [6]; 60 nM ticagrelor
  effect on 2-MeSADP dose response curve of [35S]GTPγS binding: right-shifted the dose response curve
P2Y12 receptor [6]; 10 μM ticagrelor
  effect on FPP-stimulated [35S]GTPγS binding: readily blocked
